Results: publication PMC4333497 (British Journal of Cancer, 2015)
“Also recorded” adds a separate entry of the source.

Experiments:
dogs = conditions: preclinical pharmacology studies, ref Novartis, 2012; cited from earlier work
[1] = Plasma pharmacokinetics of HSP990 after oral dosing; format: in vivo, human; conditions: for AUClast: day 22; for Cmax: steady state
Procedure, shortened: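 Oral dosing 30 min after a light breakfast, then a 3-h fast, with meal timing recorded. Plasma was assayed centrally by validated LC-MS/MS and analysed non-compartmentally. Day effect was tested by ANCOVA on log-transformed AUC and Cmax with a linear mixed-effect model.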

rats = conditions: preclinical pharmacology studies, ref Novartis, 2012; cited from earlier work
HSP70 = HSP70 levels in PBMCs by ELISA; format: in vivo, human
[2] = system: patients with advanced solid tumours; experiment: Safety: adverse events graded by NCI CTCAE version 3.0 in phase I study; format: in vivo, human
Procedure, shortened: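 Toxicity was graded by NCI CTCAE v3.0 during oral dosing in 28-day cycles. Assessments covered physical and neurological examination, vital signs, weight, performance status, and AEs/SAEs. Haematology, coagulation, biochemistry and urinalysis were done at baseline, on day 1 of every cycle, at the last visit and when clinically indicated. ECGs were done on day 1 of each cycle. ECHO/MUGA was done at baseline, at the end of cycles 2–4, then every other month. Data were summarised descriptively.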

advanced solid tumours [3] = experiment: FDG-PET metabolic response; format: in vivo, human
Procedure, shortened: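 FDG-PET was done at screening/baseline, on day 10 of cycle 1 and on day 2 of cycle 3. Maximum SUV was summed across all target lesions (sSUVmax). A reduction of ⩾25% counted as objective metabolic response and an increase of ⩾25% as progression. Any new PET lesion counted as metabolic progression.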

advanced solid tumours [4] = experiment: Tumour response according to RECIST version 1.0; format: in vivo, human
Procedure, shortened: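 Tumours were assessed radiologically at baseline, at the end of every two 28-day cycles and at the end of treatment. Response was classified per RECIST version 1.0. Patients had at least one measurable lesion at entry and received oral capsules once or twice weekly until progression, unacceptable toxicity or withdrawal.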

[5] = system: patients with advanced solid tumours; experiment: Dose-limiting toxicities and MTD/RP2D determination; format: in vivo, human
Procedure, shortened: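 Oral capsules, once or twice weekly, in 28-day cycles under fasting conditions. Cohorts had at least three patients. A DLT was any clinically relevant AE or abnormal laboratory value in the first 28 days. A Bayesian logistic regression model with escalation with overdose control estimated the posterior probability of DLT at each dose level from cycle 1 data. MTD/RP2D was set from the model plus safety review by investigators.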

[6] = rat model; preclinical; cited from earlier work
[7] = all patients (N=64), two patients

COc1cccc(-c2cc(F)ccc2[C@H]2Cc3nc(N)nc(C)c3C(=O)N2)n1 [HSP990]
Doses at which tremors and ataxia were observed (dogs): ≥ 2 mg/kg | AUClast ([1]; 25 mg twice-weekly): 14.2 µg·h/mL | Cmax ([1]; 25 mg twice-weekly): 0.232 µg/mL | AUClast ([1]; 50 mg once-weekly): 7959 ng/mL | Cmax ([1]; 50 mg once-weekly): 0.552 µg/mL | t1/2 ([1]; both dosing schedules): ~20 h | Time to peak concentrations ([1]; both dosing schedules, postdose): ~3 h | Drug accumulation ([1]; days 1 and 22 of cycle 1, multiple- or twice-weekly doses): no drug accumulation | Apparent clearance ([1]; oral): ~6.4 L/h | Volume of distribution ([1]; oral, apparent): ~200 L | Effects on CNS (rats): no effects on CNS | HSP70 induction in PBMCs (HSP70; once-weekly administration, 2.5 to 60 mg): tended to increase with dose across the 5 mg weekly to 30 mg weekly dose groups | HSP70 induction in PBMCs (HSP70; twice-weekly administration, 25 mg): greater than that seen in once weekly 30 mg to 60 mg dose levels | Total no. of patients who discontinue HSP990 (cause) beyond cycle 1 ([2]; 2.5 mg once weekly): 0 | Total no. of patients who discontinue HSP990 (cause) beyond cycle 1 ([2]; 5 mg once weekly): 0 | Total no. of patients who discontinue HSP990 (cause) beyond cycle 1 ([2]; 10 mg once weekly): 0 | Total no. of patients who discontinue HSP990 (cause) beyond cycle 1 ([2]; 20 mg once weekly): 1 (digestive disorder) | Description of grade ⩾3 drug-related AEs beyond cycle 1 ([2]; 25 mg twice weekly): Diarrhoea | Grade ⩾3 drug-related AEs beyond cycle 1 ([2]; 25 mg twice weekly): 2 | Total no. of patients who discontinue HSP990 (cause) beyond cycle 1 ([2]; 25 mg twice weekly): 0 | Total no. of patients who discontinue HSP990 (cause) beyond cycle 1 ([2]; 30 mg once weekly): 0 | Grade ⩾3 drug-related AEs beyond cycle 1 ([2]; 50 mg once weekly): 6 | Description of grade ⩾3 drug-related AEs beyond cycle 1 ([2]; 60 mg once weekly): Diarrhoea | Grade ⩾3 drug-related AEs beyond cycle 1 ([2]; 60 mg once weekly): 3 | Total no. of patients who discontinue HSP990 (cause) beyond cycle 1 ([2]; 60 mg once weekly): 2 (diarrhoea) | Adverse events requiring dose adjustment or study drug interruption, patients ([2]; all patients (N=64)): 30% | Discontinued treatment for AEs of any causality, patients ([2]; all patients (N=64)): 14% | Drug-related AE that led to study discontinuation, patients ([2]; all patients (N=64)): 11% | Drug-related abdominal pain, patients ([2]; all patients (N=64)): 16% | Drug-related anorexia, patients ([2]; all patients (N=64)): 25% | Drug-related diarrhoea, patients ([2]; all patients (N=64)): 73% | Drug-related dizziness, patients ([2]; all patients (N=64)): 19% | Drug-related insomnia, patients ([2]; all patients (N=64)): 25% | Drug-related nausea, patients ([2]; all patients (N=64)): 22% | Drug-related tremor, patients ([2]; all patients (N=64)): 19% | Drug-related vomiting, patients ([2]; all patients (N=64)): 14% | Grade 3 QTc prolongation, drug-related [2, 7]: 3% | Grade 3 asthenia, drug-related [2, 7]: 3% | Grade 3 hyponatremia, drug-related [2, 7]: 3% | Grade 3 increased ALT and/or AST, drug-related [2, 7]: 3% | Dose delays ([2]; all patients, mostly due to AEs): 22 patients | Neurotoxicities leading to study drug discontinuation, patients ([2]; during and beyond cycle 1, all patients): 14% | Drug-related deaths ([2]; on study and up to 28 days after the last dose): No drug-related deaths | Patients with ⩾25% reduction in sSUVmax of target lesions (advanced solid tumours [3]; 5 mg weekly): 1 patient | Patients with ⩾25% reduction in sSUVmax of target lesions (advanced solid tumours [3]; 25 mg twice weekly): 3 patients | Patients with ⩾25% reduction in sSUVmax of target lesions (advanced solid tumours [3]; 30 mg weekly): 1 patient | Patients with ⩾25% reduction in sSUVmax of target lesions (advanced solid tumours [3]; 50 mg weekly): 6 patients | Complete metabolic response (advanced solid tumours [3]; all patients): No complete metabolic response | Partial or complete responses (RECIST) (advanced solid tumours [4]; all patients): No objective responses were seen; also recorded: No partial or complete responses were observed | Best overall response of stable disease (advanced solid tumours [4]; all patients (N=64)): 25 patients | Prolonged stable disease (⩾6 months), patients (advanced solid tumours [4]; all patients (N=64)): 11% | Stable disease as best overall response, patients (advanced solid tumours [4]; all patients (N=64)): 39% | Stable disease as best overall response, patients (advanced solid tumours [4]; twice-weekly dosing schedule (7 out of 11 patients)): 64% | Total no. of patients with DLTs ([5]; 2.5 mg once weekly, 3 DLT evaluable patients): 0 | Total no. of patients with DLTs ([5]; 5 mg once weekly, 5 DLT evaluable patients): 0 | Total no. of patients with DLTs ([5]; 10 mg once weekly, 7 DLT evaluable patients): 0 | Total no. of patients with DLTs ([5]; 20 mg once weekly, 6 DLT evaluable patients): 0 | Total no. of patients with DLTs ([5]; 30 mg once weekly, 4 DLT evaluable patients): 0 | Number of DLTs encountered ([5]; 50 mg once a week, 22 patients): 5 DLTs | Total no. of patients with DLTs ([5]; 50 mg once weekly, 22 DLT evaluable patients): 4 | Patients who experienced DLTs ([5]; all dose levels and schedules): seven | Distribution in brain tissues [6]: highly distributed in the brain tissues
